Data on three compounds can be found in ChEMBL document CHEMBL5653631, “A Potent and Selective ULK1 Inhibitor Suppresses Autophagy and Sensitizes Cancer Cells to Nutrient Stress” (iScience, 2018).

In test [1] the target is Interferon-induced, double-stranded RNA-activated protein kinase (Homo sapiens) (UniProt P19525). Nature of the test: Inhibition of human recombinant PKR at 15 nM related to control ULK1.
Test [2] deals with T1, NUAK family SNF1-like kinase 2 (Homo sapiens) (UniProt Q9H093).
T1 sequence (whole entry): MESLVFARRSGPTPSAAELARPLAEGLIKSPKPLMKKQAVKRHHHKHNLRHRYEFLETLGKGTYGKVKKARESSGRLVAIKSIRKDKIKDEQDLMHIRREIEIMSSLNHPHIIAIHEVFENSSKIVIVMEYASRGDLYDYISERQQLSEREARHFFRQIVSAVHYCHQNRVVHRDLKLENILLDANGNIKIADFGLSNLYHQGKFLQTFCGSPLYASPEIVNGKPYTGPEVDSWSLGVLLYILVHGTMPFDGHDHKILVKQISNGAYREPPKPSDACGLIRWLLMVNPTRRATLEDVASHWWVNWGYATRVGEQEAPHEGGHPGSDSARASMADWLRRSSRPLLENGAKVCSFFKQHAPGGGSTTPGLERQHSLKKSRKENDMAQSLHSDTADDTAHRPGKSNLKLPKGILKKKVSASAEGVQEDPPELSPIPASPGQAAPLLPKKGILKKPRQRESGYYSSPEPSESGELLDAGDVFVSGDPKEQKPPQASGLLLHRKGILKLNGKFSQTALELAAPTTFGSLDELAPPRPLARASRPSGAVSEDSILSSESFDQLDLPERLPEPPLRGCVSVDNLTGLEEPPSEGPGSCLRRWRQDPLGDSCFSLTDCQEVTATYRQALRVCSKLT
Nature of the test: Inhibition of human recombinant NuaK2 at 15 nM in presence of ATP by radiometric assay relative to control.

Test [3] has as its target T2, MAPK/MAK/MRK overlapping kinase (Homo sapiens) (UniProt Q9UQ07).
T2 sequence (whole entry): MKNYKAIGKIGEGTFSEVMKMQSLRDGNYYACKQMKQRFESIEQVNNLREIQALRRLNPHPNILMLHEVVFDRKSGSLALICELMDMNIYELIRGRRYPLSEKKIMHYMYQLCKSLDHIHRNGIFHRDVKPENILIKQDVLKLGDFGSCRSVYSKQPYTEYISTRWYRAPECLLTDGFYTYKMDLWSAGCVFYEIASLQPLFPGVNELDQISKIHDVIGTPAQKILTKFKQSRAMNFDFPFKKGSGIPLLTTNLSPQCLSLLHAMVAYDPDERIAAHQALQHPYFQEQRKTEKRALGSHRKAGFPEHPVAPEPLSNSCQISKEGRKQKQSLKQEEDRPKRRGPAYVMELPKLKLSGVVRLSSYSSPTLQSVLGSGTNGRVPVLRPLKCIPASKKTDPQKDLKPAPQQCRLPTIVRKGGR
Nature of the test: Inhibition of human recombinant MOK at 40 nM related to control ULK1.

For the next test, the species on record is Homo sapiens. Nature of the test: Inhibition of human recombinant ABL at 40 nM related to control ULK1. In a few lines: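 Radiometric activity assays in a panel of 327 human recombinant kinases, each run in duplicate at one inhibitor concentration. Activity remaining is expressed as percent of vehicle control, and percent inhibition is calculated as 100% minus percent activity remaining.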

For test [4], the target named is Insulin receptor (Homo sapiens) (UniProt P06213). Nature of the test: Inhibition of human recombinant INSR at 40 nM related to control ULK1.
Chain of Insulin receptor (Homo sapiens) (P06213 28-758 limits assumed): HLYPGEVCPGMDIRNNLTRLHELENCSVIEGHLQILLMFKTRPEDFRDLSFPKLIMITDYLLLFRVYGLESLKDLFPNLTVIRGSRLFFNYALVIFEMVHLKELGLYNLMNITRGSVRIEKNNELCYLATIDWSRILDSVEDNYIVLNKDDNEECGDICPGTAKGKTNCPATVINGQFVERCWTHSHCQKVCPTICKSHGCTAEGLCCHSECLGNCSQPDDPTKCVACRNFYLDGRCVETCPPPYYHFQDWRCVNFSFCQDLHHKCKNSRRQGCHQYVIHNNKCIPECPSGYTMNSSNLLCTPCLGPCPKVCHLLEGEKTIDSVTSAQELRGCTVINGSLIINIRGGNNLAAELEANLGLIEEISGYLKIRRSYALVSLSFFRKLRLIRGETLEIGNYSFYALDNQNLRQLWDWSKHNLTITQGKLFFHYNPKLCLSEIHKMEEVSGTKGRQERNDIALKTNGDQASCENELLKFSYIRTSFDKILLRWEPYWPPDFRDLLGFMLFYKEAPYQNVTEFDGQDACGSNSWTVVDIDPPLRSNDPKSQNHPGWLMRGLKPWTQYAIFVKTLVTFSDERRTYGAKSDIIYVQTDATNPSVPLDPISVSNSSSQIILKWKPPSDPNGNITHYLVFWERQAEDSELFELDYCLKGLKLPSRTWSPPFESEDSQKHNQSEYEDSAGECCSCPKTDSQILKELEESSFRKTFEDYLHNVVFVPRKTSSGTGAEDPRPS
Chain of Insulin receptor (Homo sapiens) (P06213 763-1382 limits assumed): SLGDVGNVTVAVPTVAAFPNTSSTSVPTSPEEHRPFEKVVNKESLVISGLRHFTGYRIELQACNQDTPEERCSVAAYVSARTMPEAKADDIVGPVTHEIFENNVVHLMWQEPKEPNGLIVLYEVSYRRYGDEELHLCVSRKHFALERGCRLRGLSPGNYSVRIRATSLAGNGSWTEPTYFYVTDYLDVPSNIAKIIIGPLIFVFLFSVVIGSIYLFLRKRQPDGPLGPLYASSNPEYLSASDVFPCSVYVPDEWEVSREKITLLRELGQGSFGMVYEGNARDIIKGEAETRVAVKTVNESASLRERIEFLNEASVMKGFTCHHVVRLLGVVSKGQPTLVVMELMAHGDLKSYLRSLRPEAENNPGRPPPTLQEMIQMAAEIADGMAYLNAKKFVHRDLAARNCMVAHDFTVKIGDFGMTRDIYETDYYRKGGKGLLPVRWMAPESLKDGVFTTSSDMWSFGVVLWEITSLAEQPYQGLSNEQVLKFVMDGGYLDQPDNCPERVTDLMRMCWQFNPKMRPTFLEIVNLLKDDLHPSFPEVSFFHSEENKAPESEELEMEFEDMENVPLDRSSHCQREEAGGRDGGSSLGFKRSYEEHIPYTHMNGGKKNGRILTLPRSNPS
Test [5] has as its target T3, Mitogen-activated protein kinase kinase kinase 2 (Homo sapiens) (UniProt Q9Y2U5).
T3 sequence (whole entry): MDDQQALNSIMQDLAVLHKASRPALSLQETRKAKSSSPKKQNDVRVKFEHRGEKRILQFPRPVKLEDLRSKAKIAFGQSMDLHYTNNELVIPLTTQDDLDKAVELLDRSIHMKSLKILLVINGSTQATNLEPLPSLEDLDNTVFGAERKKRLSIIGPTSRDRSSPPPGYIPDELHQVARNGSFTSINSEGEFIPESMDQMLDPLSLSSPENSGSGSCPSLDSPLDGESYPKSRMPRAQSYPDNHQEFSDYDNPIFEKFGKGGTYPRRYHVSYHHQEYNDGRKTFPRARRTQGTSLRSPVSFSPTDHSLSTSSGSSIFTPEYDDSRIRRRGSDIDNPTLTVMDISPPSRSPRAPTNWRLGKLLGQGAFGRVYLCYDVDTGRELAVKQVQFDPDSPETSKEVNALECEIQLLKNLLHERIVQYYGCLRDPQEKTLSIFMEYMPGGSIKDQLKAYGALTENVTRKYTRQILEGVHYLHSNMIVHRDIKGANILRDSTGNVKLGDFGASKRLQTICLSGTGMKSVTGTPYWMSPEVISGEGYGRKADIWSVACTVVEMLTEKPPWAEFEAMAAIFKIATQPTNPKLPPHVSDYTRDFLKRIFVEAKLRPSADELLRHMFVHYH
Nature of the test: Inhibition of human recombinant MAP3K2 at 40 nM related to control ULK1.

The target in test [6] is Serine/threonine-protein kinase 32A (Homo sapiens) (UniProt Q8WU08). Nature of the test: Inhibition of human recombinant YANK1 at 500 nM in presence of ATP by radiometric assay relative to control.
Chain of Serine/threonine-protein kinase 32A (Homo sapiens) (Q8WU08 whole entry): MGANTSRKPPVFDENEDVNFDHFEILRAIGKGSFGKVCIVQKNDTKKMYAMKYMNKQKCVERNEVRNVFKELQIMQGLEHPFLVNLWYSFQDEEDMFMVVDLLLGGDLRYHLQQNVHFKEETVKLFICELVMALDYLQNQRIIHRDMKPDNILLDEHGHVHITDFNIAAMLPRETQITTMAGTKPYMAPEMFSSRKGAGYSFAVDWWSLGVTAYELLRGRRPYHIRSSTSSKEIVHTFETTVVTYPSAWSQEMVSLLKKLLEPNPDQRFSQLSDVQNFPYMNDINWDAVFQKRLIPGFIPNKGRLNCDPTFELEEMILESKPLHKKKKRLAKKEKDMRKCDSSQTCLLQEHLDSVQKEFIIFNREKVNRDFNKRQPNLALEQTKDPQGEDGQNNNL
Test [7] deals with Serine/threonine-protein kinase SIK2 (Homo sapiens) (UniProt Q9H0K1). Nature of the test: Inhibition of human recombinant QIK at 500 nM in presence of ATP by radiometric assay relative to control.
Test [8] has as its target Homeodomain-interacting protein kinase 1 (Homo sapiens) (UniProt Q86Z02). Nature of the test: Inhibition of human recombinant HIPK1 at 500 nM in presence of ATP by radiometric assay relative to control.
Test [9] addresses Insulin receptor-related protein (Homo sapiens) (UniProt P14616). Nature of the test: Inhibition of human recombinant IRR at 500 nM in presence of ATP by radiometric assay relative to control.

Molecules are shown by their SMILES.

Chain of Insulin receptor-related protein (Homo sapiens) (P14616 27-742 limits assumed): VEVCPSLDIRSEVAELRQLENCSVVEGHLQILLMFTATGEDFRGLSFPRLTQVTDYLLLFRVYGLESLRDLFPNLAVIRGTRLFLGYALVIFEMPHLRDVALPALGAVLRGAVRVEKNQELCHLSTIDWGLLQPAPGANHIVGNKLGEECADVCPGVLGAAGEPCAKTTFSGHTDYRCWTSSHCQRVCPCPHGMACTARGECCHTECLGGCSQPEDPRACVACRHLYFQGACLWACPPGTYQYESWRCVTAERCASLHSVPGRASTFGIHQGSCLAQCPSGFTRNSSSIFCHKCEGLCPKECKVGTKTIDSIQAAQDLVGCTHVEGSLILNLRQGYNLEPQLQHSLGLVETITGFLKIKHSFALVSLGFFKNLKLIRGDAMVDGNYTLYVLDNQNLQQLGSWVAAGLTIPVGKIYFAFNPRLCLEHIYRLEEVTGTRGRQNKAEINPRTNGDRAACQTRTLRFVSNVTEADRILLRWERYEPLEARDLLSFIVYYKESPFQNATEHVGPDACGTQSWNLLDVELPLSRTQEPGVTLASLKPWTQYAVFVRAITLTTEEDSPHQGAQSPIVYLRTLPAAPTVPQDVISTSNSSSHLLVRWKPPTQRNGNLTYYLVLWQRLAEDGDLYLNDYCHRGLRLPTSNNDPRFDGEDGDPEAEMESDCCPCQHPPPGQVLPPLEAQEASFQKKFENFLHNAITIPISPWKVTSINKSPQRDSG
Chain of Insulin receptor-related protein (Homo sapiens) (P14616 747-1297 limits assumed): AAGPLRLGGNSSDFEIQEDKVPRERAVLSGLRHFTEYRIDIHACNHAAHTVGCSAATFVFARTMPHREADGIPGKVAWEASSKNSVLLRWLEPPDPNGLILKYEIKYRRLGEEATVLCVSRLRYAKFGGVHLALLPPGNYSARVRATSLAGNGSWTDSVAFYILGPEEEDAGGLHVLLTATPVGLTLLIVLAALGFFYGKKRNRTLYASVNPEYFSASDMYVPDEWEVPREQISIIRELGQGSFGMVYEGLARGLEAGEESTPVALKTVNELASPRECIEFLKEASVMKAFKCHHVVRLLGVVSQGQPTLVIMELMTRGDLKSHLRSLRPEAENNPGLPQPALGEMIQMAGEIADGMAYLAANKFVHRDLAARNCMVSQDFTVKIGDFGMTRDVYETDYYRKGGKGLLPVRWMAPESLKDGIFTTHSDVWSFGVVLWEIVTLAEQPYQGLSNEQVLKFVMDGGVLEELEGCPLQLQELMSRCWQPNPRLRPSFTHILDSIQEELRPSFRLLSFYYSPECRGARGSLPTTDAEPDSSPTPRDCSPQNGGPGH
Chain of Homeodomain-interacting protein kinase 1 (Homo sapiens) (Q86Z02 whole entry, looked up): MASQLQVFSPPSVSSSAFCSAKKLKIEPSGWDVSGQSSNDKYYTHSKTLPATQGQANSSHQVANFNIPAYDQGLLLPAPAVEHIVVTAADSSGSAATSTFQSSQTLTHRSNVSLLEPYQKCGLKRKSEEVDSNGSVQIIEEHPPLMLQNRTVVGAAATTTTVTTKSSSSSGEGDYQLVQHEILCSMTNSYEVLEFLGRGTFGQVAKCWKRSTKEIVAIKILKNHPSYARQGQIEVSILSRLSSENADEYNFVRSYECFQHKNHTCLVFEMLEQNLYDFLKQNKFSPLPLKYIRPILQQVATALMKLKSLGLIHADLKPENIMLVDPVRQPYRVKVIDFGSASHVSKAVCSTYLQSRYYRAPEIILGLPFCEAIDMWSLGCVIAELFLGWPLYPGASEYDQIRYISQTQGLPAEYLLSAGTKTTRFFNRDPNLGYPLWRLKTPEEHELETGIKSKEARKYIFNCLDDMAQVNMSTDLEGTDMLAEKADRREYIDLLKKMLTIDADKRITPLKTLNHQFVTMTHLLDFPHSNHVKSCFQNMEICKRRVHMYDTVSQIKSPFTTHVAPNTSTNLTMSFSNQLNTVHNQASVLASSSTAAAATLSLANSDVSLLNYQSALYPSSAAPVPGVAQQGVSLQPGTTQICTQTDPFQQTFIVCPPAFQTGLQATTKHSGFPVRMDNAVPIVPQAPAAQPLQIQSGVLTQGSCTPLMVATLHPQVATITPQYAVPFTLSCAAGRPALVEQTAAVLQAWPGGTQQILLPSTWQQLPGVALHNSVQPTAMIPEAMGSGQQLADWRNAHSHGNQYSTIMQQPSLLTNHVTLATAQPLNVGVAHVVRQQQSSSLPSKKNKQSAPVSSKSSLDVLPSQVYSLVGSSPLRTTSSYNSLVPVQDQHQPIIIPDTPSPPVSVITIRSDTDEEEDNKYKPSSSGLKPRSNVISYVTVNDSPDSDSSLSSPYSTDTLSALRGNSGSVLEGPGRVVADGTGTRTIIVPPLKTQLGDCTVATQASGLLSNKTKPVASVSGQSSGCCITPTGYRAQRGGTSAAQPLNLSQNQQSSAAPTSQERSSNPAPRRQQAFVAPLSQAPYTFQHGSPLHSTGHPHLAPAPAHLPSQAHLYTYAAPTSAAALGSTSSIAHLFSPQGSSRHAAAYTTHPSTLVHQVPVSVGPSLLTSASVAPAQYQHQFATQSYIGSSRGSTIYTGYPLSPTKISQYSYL
Chain of Interferon-induced, double-stranded RNA-activated protein kinase (Homo sapiens) (P19525 whole entry): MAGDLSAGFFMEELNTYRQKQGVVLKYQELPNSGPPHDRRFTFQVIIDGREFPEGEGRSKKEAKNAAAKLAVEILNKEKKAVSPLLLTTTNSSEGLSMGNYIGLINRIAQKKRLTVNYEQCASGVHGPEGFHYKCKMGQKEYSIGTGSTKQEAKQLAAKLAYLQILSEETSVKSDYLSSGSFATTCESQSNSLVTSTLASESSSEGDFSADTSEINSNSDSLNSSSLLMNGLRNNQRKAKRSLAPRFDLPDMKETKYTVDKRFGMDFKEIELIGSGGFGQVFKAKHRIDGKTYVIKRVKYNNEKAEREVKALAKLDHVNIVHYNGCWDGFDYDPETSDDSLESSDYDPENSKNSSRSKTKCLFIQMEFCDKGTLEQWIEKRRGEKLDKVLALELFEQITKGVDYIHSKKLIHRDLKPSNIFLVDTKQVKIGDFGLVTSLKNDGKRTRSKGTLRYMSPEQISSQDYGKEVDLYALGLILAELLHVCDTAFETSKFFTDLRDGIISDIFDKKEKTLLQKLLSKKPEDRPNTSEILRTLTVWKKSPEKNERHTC

For `CC(C)[C@H](NC(=O)c1cc(-c2cnn3cc(-c4ccc(OCCN5CCCCC5)cc4)cnc23)cs1)C(F)(F)F`, the fold change (FC) in test [1] is 0.02. Further, in test [2], the inhibition is 18%.

Take `O=C(N[C@@H](C1CC1)C(F)(F)F)c1cc(-c2cnn3cc(-c4ccc(F)cc4)cnc23)cs1`: the fold change (FC) in test [3] turned out to be 0; in the test filed under Homo sapiens, 0.16; in test [4] it was 0; in test [5], 0.

As to `CNC(=O)c1ccccc1Oc1nc(Nc2cc(OC)c(OC)c(OC)c2)ncc1Br`, the inhibition in [6] turned out to be 0%; in test [7] it was 0%; in test [8], 3%; in test [9], 9%.

What is called inhibition is the change of the read-out against control, counted positive when it falls.
